APJ antagonist = antagonists of human apelin receptor APJ, primary screen, CHO-K1 cells, beta-arrestin complementation, luminescence; inhibition, % at 20 µM; actives 0.32% (n = 330,000); AID 2521, 2010; P35414;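 active = inhibition above about 40% at 20 µM, limit read from the data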;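 note: cells challenged with 10 nM apelin-13 agonist together with compound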
HTR2A ag = mouse Htr2a agonists via beta-arrestin recruitment, primary screen, cell-based, luminescence; activation, % at 7.6 µM; actives 0.66% (n = 360,000); CHO-K1 mHTR2A beta-arrestin complementation; percent of 30 µM serotonin response; 5-hydroxytryptamine receptor 2A (Mus musculus), P35363; AID 624169, 2012;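 active = activation above a run cutoff, the mean activation of all tested compounds plus 3 SD, cut at about 14% in these data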
CXCR6 inh = CXCR6 receptor inhibitors, primary screen, cell-based, beta-arrestin, luminescence, CHO-K1 PathHunter, 1536-well | actives 0.36% (n = 360,000) | inhibition, % at 20 µM | C-X-C chemokine receptor type 6 (Homo sapiens), O00574; in the data active = inhibition above about 34%, passing the limit was not always enough;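 note: antagonist mode with CXCL16 agonist at 10 nM final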
Target sequence (O00574 whole entry, looked up): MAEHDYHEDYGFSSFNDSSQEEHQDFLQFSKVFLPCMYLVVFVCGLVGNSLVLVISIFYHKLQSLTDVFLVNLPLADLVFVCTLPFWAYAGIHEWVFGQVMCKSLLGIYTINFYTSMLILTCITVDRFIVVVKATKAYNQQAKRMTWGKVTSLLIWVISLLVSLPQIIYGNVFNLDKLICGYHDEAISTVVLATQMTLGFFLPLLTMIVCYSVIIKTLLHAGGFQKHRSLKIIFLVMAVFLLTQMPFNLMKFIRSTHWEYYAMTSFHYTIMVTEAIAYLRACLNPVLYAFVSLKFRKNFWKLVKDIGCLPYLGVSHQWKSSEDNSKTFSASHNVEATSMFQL
EBI2 antag = EBI2 receptor antagonists, beta-arrestin recruitment, primary screen, cell-based, luminescence, 7a,25-OHC stimulation, uHTS; G-protein coupled receptor 183 (Homo sapiens), P32249; inhibition, % at 5 µM; AID 651636, 2012; 7a,25-OHC stimulated; actives 0.81% (n = 360,000); in the data active = inhibition above about 38%;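 note: enzyme fragment complementation signal reports receptor beta-arrestin coupling in cells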
APJ ag = agonists of human apelin receptor APJ, primary screen, CHO-K1 cells, PathHunter beta-arrestin, luminescence. 0% DMSO wells, 100% apelin. activation, % at 20 µM. actives 0.11% (n = 330,000). AID 2520, 2010;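 active = activation more than six SD over the plate average, tested at 20 µM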
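Test system: CHO-K1 APJ beta-arrestin complementation cell line. Amount: cell density 1000 per well. Controls: DMSO negative, 10 nM Apelin-13 positive. Signal: luminescent beta-gal fragment complementation, chemiluminescent substrate. Read-out basis: agonist-driven arrestin binding to APJ. Timing: compound stimulation 90 min at 25 °C, detection 60 min.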
CCR6 antagonist = CCR6 receptor antagonists, primary screen, cell-based, CHO-K1, luminescence, beta-arrestin, uHTS. C-C chemokine receptor type 6 (Homo sapiens), P51684. CHO-K1 CCR6 PathHunter beta-arrestin, CCL20-stimulated. inhibition, % at 20 µM. actives 0.49% (n = 340,000);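 active = compounds whose inhibition of the agonist-driven luminescence signal at 20 µM reaches about 50%, limit read from the data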;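 note: cells stimulated with CCL20 at 14 nM final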
Target sequence (P51684 whole entry, looked up): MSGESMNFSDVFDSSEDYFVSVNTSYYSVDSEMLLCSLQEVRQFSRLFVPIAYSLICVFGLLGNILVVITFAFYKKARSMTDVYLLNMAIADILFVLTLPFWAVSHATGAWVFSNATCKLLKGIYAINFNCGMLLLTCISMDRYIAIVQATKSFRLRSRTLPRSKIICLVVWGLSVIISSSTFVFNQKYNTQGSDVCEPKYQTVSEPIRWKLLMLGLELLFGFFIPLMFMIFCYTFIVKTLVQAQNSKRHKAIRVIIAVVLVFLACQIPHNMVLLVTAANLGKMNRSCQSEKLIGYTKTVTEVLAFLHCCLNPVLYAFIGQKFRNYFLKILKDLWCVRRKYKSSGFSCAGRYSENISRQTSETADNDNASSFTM
APJ antag conf = APJ antagonists blocking beta-arrestin recruitment, confirmation, cell-based, luminescence, single concentration, uHTS hits | shares compounds with APJ antagonist | antagonist mode | inhibition, % at 20 µM | actives 66% (n = 950) | AID 2766, 2010; in the data active = inhibition above about 50%
Of the large screens only hits and unclear results are named; the others gave an inactive call (follow-up assays come after a bar, where shown). Most compounds without a hit are left out; they make up all but 2.2% or so of the library.

CCOc1ccc(N=C2C(=O)Nc3ccc(C)c(Br)c32)cc1	APJ antagonist 78.7, CXCR6 inh 73.1, CCR6 antagonist 101.7 | APJ antag conf 145.6
Cn1cc(Cc2ccc(C(=O)N3CCOCC3)cn2)c2ccccc21	none (no result: APJ antagonist, APJ ag, CCR6 antagonist)
CC(C)(C)OC(=O)N(CC1CCNCC1)C(=O)c1[nH]c(C(F)(F)F)nc1-c1ccccc1	none (no result: APJ antagonist, APJ ag, CCR6 antagonist)
OC(c1cc(C(F)(F)F)nc2c(Cl)cc(Cl)cc12)C1CCCCN1 (centres undefined)	none
O=[N+]([O-])c1cccc(Cl)c1NCCNc1ncc(C(F)(F)F)cc1Cl	APJ antagonist 42.7 | APJ antag conf inactive
COc1cc(/C=C2/C(=O)NN(c3ccc(C)c(Cl)c3)C2=O)cc([N+](=O)[O-])c1O	none
Cc1ccccc1NS(=O)(=O)c1ccc(C(=O)NCc2ccccc2CN2CCCC2)cc1	none (no result: APJ antagonist, APJ ag, CCR6 antagonist)
Cc1ccc(NC(=O)C2(C)CCN2C(=O)CC(c2ccccc2)c2ccccc2)cc1 (centres undefined)	none (no result: APJ antagonist, APJ ag, CCR6 antagonist)
COc1ccc(CCNC(=O)c2n[nH]c(=O)c3ccccc23)cc1	APJ antagonist 41.0 | APJ antag conf inactive
CC(C)(C)c1ccc(NC(=O)COC(=O)C2=COCCO2)cc1	none
O=C(N/N=C/c1ccc(N2CCOCC2)s1)c1ccccc1Cl	none
CC(O)(c1cccnc1)c1nc(-c2cccc(C(F)(F)F)c2)cs1 (centres undefined)	none (no result: APJ antagonist, APJ ag, CCR6 antagonist)
COc1ccc(CC(=O)OC(C)C(=O)NCc2ccc3c(c2)OCO3)cc1OC (centres undefined)	APJ antagonist 40.9 | APJ antag conf inactive
COc1ccc(CCNC(=O)C2CC(=O)N(c3ccc(C)cc3)C2)cc1 (centres undefined)	none
COc1ccc(/C=C/C(=O)NC(=S)NNC(=O)c2c(-c3ccccc3)noc2C)cc1	APJ antagonist 43.4 | APJ antag conf 91.6
CCOc1cc(-c2ccccc2)nc2c1CN(S(=O)(=O)c1ccc(C)cc1)C(c1cccc(Cl)c1)C2 (centres undefined)	none (no result: APJ antagonist, CXCR6 inh, APJ ag, CCR6 antagonist)
N#Cc1nc(COc2ccccc2)oc1N1CCN(Cc2ccccc2)CC1	none
COc1ccc(C)cc1NC(=O)COC(=O)C1CCN(C(=O)c2ccc(Cl)cc2)CC1	none
c1ccc(-c2nc(N3CCCCCC3)c3ccccc3n2)nc1	APJ antagonist 49.0 | APJ antag conf 62.1
CC(C)NS(=O)(=O)c1ccc(OCC(=O)N(C)Cc2ccccc2)cc1	none
O=[N+]([O-])c1ccc(S(=O)(=O)c2ccccc2)nc1	APJ antagonist 43.0, CXCR6 inh 52.1, CCR6 antagonist 71.2 | APJ antag conf 50.6
CCN(CC)c1ccc(C(=O)NC(=S)Nc2cc(S(=O)(=O)N3CCOCC3)ccc2-n2cncn2)cc1	APJ antagonist 41.1 | APJ antag conf 81.5
CCCN(CCC)c1nc(-c2ccccn2)nc2ccccc12	APJ antagonist 41.2 | APJ antag conf 80.4
Cc1ccc(C(=O)CNc2ccc(C)c(Cl)c2)cc1	APJ antagonist 63.6, CCR6 antagonist 60.5 | APJ antag conf 93.1
CCCCN(C)c1c(C)nc2ccc(C(=O)Nc3cc(-c4ccccc4)ccc3OC)cn12	none (no result: APJ antagonist, APJ ag, CCR6 antagonist)
Cc1ccc(NCC(=O)c2ccccc2)cc1Cl	APJ antagonist 94.2, CXCR6 inh 49.2, CCR6 antagonist 73.0 | APJ antag conf 100.6
N#Cc1c(N)n(CCc2ccc(F)cc2)c2nc3ccccc3nc12	APJ antagonist 64.5 | APJ antag conf inactive
CNC(=O)c1nnsc1S(=O)(=O)c1ccc(Cl)cc1	APJ antagonist 46.6, CXCR6 inh 63.5, CCR6 antagonist 77.1 | APJ antag conf 70.5
COc1cc(/C=C/c2ccc3cccc(OC)c3n2)c(O)c([N+](=O)[O-])c1	APJ antagonist 44.4, CXCR6 inh 42.0, CCR6 antagonist 53.8 | APJ antag conf 73.8
O=C(Nc1ccc2c(c1)OCCO2)C(c1ccncc1)n1c(=O)c(-c2cc3ccccc3[nH]2)nc2ccccc21 (centres undefined)	none (no result: APJ antagonist, CXCR6 inh, APJ ag, CCR6 antagonist)
O=C(O)c1ccc(N=N/C(=N\Nc2ccc(C(=O)O)cc2)c2ccccc2)cc1	APJ antagonist 54.9 | APJ antag conf 84.1
Cc1nc2sc(C(c3ccco3)N3CCC(C)CC3)c(O)n2n1 (centres undefined)	none
Cc1ccc(C)c(N/C=C(\C#N)c2nc3ccccc3o2)c1	none
O=S(=O)(c1ccc(NC(=S)N/N=C/c2ccc(O)c(O)c2)cc1)N1CCOCC1	none
Nc1c(C(=O)NCc2ccco2)c2nc3ccccc3nc2n1CCc1ccc(F)cc1	APJ antagonist 55.1 | APJ antag conf inactive
COCCNC(=S)N/N=C(\C)c1ccc(Cl)c(Cl)c1Cl	APJ antagonist 43.3 | APJ antag conf inactive
C/C(=N\NC(=O)c1cc(Br)ccc1O)c1ccccn1	APJ antagonist 44.1, CCR6 antagonist 54.1 | APJ antag conf inactive
N#CC(C#N)=CC1=C2OC(c3ccccc3)=CC(c3ccccc3)=C2CCC1	APJ antagonist 40.7 | APJ antag conf 58.8
CC(C)c1ccc(NC(=O)CN2C(=O)COc3ccc(S(=O)(=O)N4CCOCC4)cc32)cc1	APJ antagonist 45.3 | APJ antag conf inactive
NCCNc1ccc([N+](=O)[O-])c(Sc2nc3ccccc3[nH]2)c1	none
Cc1cccc(-c2cccc3nccn23)c1	none (no result: APJ antagonist, APJ ag, CCR6 antagonist)
Cc1cc(C)cc(C(=O)NCC(=O)N2CCN(C(c3ccccc3)c3ccccc3)CC2)c1	none
COc1ccc(C2CC(c3ccccc3)=NN2C(=O)CCC(=O)O)cc1 (centres undefined)	none
C=CCN1C(=O)/C(=C/C=C2/N(CC)c3ccc(S(=O)(=O)N(C)C)cc3N2CC)SC1=S	APJ antagonist 52.0, CCR6 antagonist 63.6 | APJ antag conf 106.5
COC(=O)CS(=O)(=O)c1nnc([C@H](Cc2ccccc2)NC(=O)OC(C)(C)C)o1	APJ antagonist 48.4, CXCR6 inh 55.5, CCR6 antagonist 77.1 | APJ antag conf 73.2
NC(=O)N/N=C/c1cn(-c2ccccc2)nc1-c1cccs1	none
Cc1cccn2c(=O)c(/C=C(\C#N)C(=O)NCc3ccccc3)c(N3CCC(C(N)=O)CC3)nc12	APJ antagonist 40.7 | APJ antag conf inactive
CCCn1nc([N+](=O)[O-])c(C(C#N)c2nc3ccccc3s2)c(Cl)c1=O (centres undefined)	APJ antagonist 61.9, CCR6 antagonist 50.5 | APJ antag conf 66.2
